ChEMBL document CHEMBL3351464, “Identifying novel selective non-nucleoside DNA methyltransferase 1 inhibitors through docking-based virtual screening” (J Med Chem, 2014)
Activity calls are given as the source filed them. The calls are words filed in the database; no cut-off is given here.

Columns and labels:
[1] = target: T1, DNA (cytosine-5)-methyltransferase 1 (Mus musculus, UniProt P13864); experiment: Inhibition of N-terminal His6-tagged mouse DNMT1 (731 to 1602 residues) expressed in Escherichia coli BL21 (DE3) incubated for 15 mins before addition of [3H]-SAM and poly(dI-dC).poly(dI-dC) by liquid scintillation counting based radioactive methylation assay
Method in brief: (§1)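 Enzyme was preincubated with compound for 15 min at room temperature, then reacted for 60 min at 37°C. Products were filter-captured, washed and counted by scintillation. IC50 came from a nonlinear dose-response fit; single-point tests used 50 µM.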

[2] = target: DNA (cytosine-5)-methyltransferase 1 (Mus musculus) (UniProt P13864); experiment: Inhibition of N-terminal His6-tagged mouse DNMT1 (731 to 1602 residues) expressed in Escherichia coli BL21 (DE3) at 50 uM incubated for 15 mins before addition of [3H]-SAM and poly(dI-dC).poly(dI-dC) by liquid scintillation counting based radioactive methylation assay; method in brief: as §1
[3] = target: DNA (cytosine-5)-methyltransferase 1 (Mus musculus) (UniProt P13864); experiment: Inhibition of N-terminal His6-tagged mouse DNMT1 (731 to 1602 residues) at 200 uM expressed in Escherichia coli BL21 (DE3) incubated for 2 hrs using S-adenosylmethionine by ELISA
Method in brief: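 Mouse DNMT1 was purified by HisTrap, SUMO-tag cleavage, heparin and gel filtration. 200 nM enzyme was incubated with 200 μM compound (1% DMSO) and AdoMet in DNMT assay buffer at 37°C for 2 h. Capture and detection antibodies were then applied, followed by developer for 10 min at room temperature. Absorbance was read at 450 nm, with AdoHcy as reference.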

CAPAN-1 = experiment: Antiproliferative activity against human Capan1 cells assessed as inhibition of cell proliferation at 1.25 to 10 uM after 24 to 72 hrs by MTT assay; assay type: functional, cell-based
Method in brief: (§2)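 HCT116 maintained in McCoy's 5A and Capan-1 in DMEM, each with 10% FBS, at 37°C under 5% CO2. Cells were exposed to a range of compound concentrations from DMSO stocks, with DMSO-matched controls. Viability was read by MTT absorbance at 490 nm, and percent proliferation was normalized to control cells.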

HCT-116 = experiment: Antiproliferative activity against human HCT116 cells assessed as inhibition of cell proliferation at 1.25 to 10 uM after 24 to 72 hrs by MTT assay; assay type: functional, cell-based; method in brief: as §2
[4] = target: Histone-lysine N-methyltransferase 2A (Homo sapiens, UniProt Q03164); experiment: Inhibition of MLL1 (unknown origin) incubated for 15 mins before addition of biotinylated peptide H3 (1 to 21) and SAM by methylation assay
Method in brief: (§3)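 AlphaLISA assays were run in modified Tris pH 9.0 with 100 nM biotinylated H3(1-21) and SAM at Km: MLL1 2 nM enzyme with 2 μM SAM; SUV39H1 3 nM with 20 μM; SET7/9 0.2 nM with 0.22 μM; G9a 0.03 nM with 50 μM. Enzyme and compound were preincubated for 15 min, then reacted for 60 min at room temperature before the beads were added. IC50 came from a nonlinear dose-response fit.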

[5] = target: T2, Histone-lysine N-methyltransferase SUV39H1 (Homo sapiens, UniProt O43463); experiment: Inhibition of SUV39H1 (unknown origin) incubated for 15 mins before addition of biotinylated peptide H3 (1 to 21) and SAM by methylation assay; method in brief: as §3
T2 sequence (O43463 whole entry): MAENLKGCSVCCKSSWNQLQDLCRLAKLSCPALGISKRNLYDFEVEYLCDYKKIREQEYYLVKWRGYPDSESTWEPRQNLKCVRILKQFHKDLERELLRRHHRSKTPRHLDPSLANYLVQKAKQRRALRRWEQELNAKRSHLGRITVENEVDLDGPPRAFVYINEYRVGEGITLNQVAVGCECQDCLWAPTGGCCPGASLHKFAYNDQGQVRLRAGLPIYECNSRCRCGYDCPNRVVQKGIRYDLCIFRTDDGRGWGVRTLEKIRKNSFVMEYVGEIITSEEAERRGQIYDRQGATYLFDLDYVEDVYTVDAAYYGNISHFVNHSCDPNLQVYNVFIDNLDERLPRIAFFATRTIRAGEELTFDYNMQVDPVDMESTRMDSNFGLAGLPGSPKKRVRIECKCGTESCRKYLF

[6] = Binding affinity to DNA (unknown origin) at 0.0625 to 0.5 mM by ethidium bromide dye based agarose gel electrophoresis method
[7] = target: T3, Histone-lysine N-methyltransferase EHMT2 (Homo sapiens, UniProt Q96KQ7); experiment: Inhibition of G9a (unknown origin) incubated for 15 mins before addition of biotinylated peptide H3 (1 to 21) and SAM by methylation assay; method in brief: as §3
T3 sequence (Q96KQ7 whole entry): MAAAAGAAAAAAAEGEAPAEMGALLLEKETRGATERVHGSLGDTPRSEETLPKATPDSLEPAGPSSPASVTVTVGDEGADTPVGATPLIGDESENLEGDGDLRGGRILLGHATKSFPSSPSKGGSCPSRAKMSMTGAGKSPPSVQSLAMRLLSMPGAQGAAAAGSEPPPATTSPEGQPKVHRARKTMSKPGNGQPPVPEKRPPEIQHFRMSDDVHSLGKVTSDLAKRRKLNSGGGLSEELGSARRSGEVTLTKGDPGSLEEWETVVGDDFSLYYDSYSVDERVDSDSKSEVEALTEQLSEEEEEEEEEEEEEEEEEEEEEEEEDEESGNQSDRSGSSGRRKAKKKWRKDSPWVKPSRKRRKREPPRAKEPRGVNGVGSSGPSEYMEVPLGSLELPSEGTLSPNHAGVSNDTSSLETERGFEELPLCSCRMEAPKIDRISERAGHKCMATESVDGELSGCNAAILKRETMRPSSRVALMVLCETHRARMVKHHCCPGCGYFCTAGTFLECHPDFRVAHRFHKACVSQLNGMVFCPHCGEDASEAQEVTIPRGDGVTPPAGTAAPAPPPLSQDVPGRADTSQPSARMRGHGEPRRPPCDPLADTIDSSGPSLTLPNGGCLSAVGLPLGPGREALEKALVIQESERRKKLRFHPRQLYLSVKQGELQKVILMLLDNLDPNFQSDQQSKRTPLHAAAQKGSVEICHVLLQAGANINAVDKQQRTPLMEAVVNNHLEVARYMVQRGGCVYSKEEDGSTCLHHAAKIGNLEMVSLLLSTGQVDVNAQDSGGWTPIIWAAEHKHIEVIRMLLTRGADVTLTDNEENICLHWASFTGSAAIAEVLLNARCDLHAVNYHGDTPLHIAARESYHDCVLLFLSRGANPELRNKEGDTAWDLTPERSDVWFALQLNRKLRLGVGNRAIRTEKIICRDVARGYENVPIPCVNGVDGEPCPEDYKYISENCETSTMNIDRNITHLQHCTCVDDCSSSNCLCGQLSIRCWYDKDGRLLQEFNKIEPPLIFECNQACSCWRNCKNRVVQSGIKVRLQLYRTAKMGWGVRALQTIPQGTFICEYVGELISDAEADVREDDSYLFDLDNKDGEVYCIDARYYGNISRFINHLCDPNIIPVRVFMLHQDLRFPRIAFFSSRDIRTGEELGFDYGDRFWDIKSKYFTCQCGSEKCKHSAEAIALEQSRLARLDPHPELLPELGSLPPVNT

[8] = target: DNA (cytosine-5)-methyltransferase 3A (Homo sapiens, UniProt Q9Y6K1); experiment: Inhibition of DNMT3A (unknown origin) incubated for 15 mins before addition of [3H]-SAM and poly(dI-dC).poly(dI-dC) by liquid scintillation counting based radioactive methylation assay
[9] = target: T4, Histone-lysine N-methyltransferase SETD7 (Homo sapiens, UniProt Q8WTS6); experiment: Inhibition of SET7/9 (unknown origin) incubated for 15 mins before addition of biotinylated peptide H3 (1 to 21) and SAM by methylation assay; method in brief: as §3
T4 sequence (Q8WTS6 whole entry): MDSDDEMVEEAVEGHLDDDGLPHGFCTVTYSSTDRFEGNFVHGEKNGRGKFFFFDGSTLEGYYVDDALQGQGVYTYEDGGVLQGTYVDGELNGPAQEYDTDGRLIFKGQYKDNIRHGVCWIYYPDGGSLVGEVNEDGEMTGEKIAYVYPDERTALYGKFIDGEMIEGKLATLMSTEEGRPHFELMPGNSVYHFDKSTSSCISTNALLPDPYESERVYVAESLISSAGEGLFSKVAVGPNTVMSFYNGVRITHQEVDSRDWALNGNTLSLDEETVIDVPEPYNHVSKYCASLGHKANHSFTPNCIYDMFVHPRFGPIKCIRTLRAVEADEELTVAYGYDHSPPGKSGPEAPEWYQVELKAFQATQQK

[10] = target: T1, DNA (cytosine-5)-methyltransferase 1; experiment: (§4) Binding affinity to N-terminal His6-tagged mouse DNMT1 (731 to 1602 residues) expressed in Escherichia coli BL21 (DE3) by SPR assay
Method in brief: (§5)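 Measured by SPR at 25°C. Purified mouse DNMT1 was amine-coupled to a CM5 chip in 10 mM sodium acetate pH 5.0 and equilibrated overnight in HBS-EP (10 mM HEPES pH 7.4, 150 mM NaCl, 3 mM EDTA, 0.05% P20, 0.1% DMSO). Serially diluted compounds were injected with 120 s contact and 120 s dissociation, and KD was derived by the instrument evaluation software.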

[11] = target: DNA (cytosine-5)-methyltransferase 1 (Mus musculus) (UniProt P13864); experiment: as §4; method in brief: as §5
[12] = target: DNA (cytosine-5)-methyltransferase 3B (Homo sapiens, UniProt Q9UBC3); experiment: Inhibition of DNMT3B (unknown origin) incubated for 15 mins before addition of [3H]-SAM and poly(dI-dC).poly(dI-dC) by liquid scintillation counting based radioactive methylation assay

Sequence of DNA (cytosine-5)-methyltransferase 1 (Mus musculus) (P13864 whole entry, the tested form may be a part): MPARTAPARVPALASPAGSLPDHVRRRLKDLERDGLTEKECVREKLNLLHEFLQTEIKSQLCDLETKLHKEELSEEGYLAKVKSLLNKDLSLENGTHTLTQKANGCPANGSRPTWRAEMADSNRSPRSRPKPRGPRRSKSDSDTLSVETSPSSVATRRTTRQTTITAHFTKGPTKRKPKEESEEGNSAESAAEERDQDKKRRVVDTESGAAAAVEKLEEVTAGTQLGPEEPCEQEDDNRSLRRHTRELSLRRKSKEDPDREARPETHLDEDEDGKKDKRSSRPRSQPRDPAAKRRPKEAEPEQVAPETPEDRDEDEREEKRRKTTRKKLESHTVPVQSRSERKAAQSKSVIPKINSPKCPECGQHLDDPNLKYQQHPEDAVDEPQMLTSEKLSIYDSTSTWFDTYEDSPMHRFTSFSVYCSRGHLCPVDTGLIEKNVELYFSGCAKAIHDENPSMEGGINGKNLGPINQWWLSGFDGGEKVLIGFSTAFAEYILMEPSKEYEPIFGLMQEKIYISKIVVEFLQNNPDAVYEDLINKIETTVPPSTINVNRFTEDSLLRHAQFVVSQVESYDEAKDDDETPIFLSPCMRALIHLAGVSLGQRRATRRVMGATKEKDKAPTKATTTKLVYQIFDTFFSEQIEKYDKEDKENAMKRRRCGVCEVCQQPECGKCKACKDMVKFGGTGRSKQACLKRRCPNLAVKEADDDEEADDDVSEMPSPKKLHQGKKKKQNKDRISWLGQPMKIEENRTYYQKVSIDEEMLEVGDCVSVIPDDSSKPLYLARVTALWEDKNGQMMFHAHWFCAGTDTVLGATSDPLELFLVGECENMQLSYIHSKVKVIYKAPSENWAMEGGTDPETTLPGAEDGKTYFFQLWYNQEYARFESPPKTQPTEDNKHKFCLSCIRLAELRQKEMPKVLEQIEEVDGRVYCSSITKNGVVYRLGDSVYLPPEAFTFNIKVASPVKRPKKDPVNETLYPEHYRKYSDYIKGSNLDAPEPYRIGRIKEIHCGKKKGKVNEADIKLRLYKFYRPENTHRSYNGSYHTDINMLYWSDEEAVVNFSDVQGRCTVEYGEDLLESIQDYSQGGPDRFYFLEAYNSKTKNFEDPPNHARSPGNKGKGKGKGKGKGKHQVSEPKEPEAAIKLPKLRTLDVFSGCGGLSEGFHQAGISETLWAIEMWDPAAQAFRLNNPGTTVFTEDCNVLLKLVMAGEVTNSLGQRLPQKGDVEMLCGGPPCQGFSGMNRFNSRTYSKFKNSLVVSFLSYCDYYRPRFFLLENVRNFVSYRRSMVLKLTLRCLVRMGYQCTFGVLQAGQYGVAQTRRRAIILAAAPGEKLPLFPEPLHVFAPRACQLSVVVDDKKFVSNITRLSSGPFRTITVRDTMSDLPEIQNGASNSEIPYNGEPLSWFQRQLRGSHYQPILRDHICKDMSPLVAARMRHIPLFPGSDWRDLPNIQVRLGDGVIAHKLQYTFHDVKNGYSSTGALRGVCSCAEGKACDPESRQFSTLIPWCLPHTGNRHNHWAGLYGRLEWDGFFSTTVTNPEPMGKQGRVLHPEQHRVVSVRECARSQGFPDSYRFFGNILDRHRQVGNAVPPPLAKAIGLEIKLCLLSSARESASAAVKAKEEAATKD
T1 sequence (P13864 whole entry, the tested form may be a part): as above
Sequence of DNA (cytosine-5)-methyltransferase 3A (Q9Y6K1 whole entry, looked up): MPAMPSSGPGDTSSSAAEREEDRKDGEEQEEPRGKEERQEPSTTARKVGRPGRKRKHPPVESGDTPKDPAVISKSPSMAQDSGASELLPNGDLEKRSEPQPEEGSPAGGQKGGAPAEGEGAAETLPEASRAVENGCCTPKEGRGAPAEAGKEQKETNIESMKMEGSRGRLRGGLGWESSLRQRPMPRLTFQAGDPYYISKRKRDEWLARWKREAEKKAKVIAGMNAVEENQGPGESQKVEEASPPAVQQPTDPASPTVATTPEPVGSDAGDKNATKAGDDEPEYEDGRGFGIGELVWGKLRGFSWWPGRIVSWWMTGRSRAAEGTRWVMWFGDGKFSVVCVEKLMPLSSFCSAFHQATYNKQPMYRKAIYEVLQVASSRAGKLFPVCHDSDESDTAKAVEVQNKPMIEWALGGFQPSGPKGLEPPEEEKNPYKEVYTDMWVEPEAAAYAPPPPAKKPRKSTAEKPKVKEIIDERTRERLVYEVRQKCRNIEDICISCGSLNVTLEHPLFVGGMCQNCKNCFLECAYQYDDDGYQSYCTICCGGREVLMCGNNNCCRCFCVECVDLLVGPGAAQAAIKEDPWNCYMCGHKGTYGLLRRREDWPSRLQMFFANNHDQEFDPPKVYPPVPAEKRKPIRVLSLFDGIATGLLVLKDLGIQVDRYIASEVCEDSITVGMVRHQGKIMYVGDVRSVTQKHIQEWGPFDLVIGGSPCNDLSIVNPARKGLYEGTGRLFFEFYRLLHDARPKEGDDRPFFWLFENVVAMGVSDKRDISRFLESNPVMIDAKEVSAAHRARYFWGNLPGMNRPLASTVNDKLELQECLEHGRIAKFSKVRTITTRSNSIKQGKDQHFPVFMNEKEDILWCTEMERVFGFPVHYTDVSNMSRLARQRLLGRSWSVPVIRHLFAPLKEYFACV

Structure (SMILES)	IC50 [1] [µM]	inhibition [2] [%]	further results
COCCNCC(O)Cn1c2ccccc2c2ccccc21 (racemic)	29.6	71	–
Nc1ncnc2c1ncn2[C@@H]1O[C@H](CSCC[C@H](N)C(=O)O)[C@@H](O)[C@H]1O	–	–	inhibition [3]: Active
OC(CNCCc1ccccc1)Cn1c2ccccc2c2ccccc21 (racemic)	20.7	73.9	–
O[C@@H](CNCCc1c[nH]c2ccccc12)Cn1c2ccccc2c2ccccc21	15.6	–	inhibition (CAPAN-1): Active; inhibition (HCT-116): Active
OC(CNCCc1c[nH]c2ccccc12)Cn1c2ccccc2c2ccccc21 (racemic)	10.3	–	IC50 [4]: > 150 µM; IC50 [5]: > 150 µM; Activity [6]: inactive; IC50 [7]: > 150 µM; IC50 [8]: > 200 µM; IC50 [9]: > 150 µM; inhibition [3]: > 60%; Kd [10]: 1.09 µM; Activity [11]: Dose-dependent effect; IC50 [12]: > 200 µM
O[C@H](CNCCc1c[nH]c2ccccc12)Cn1c2ccccc2c2ccccc21	7.3	–	inhibition (CAPAN-1): Active; inhibition (HCT-116): Active
OCCNCC(O)Cn1c2ccc(Br)cc2c2cc(Br)ccc21 (racemic)	14.1	99.7	–
OC(CNCc1ccccc1)Cn1c2c(c3ccccc31)CCCC2 (racemic)	80.9	62.9	–
Cc1cc(Nc2ccc(NC(=O)c3ccc(Nc4ccnc5ccccc45)cc3)cc2)nc(N)n1	–	–	Activity [6]: Active
CNCC(O)Cn1c(C)c(C)c2ccccc21 (racemic)	–	1.1	–
OC(CNCC1CCCO1)Cn1c2ccccc2c2ccccc21 (racemic)	–	40.1	–
OC(CNCCOc1ccccc1)Cn1c2ccccc2c2ccccc21 (racemic)	–	29.7	–
CC(C)NC[C@@H](O)COC(Cn1c2ccccc2c2ccccc21)Cn1c2ccccc2c2ccccc21	2.5	–	inhibition (CAPAN-1): Active; inhibition (HCT-116): Active
OCCCNCC(O)Cn1c2ccccc2c2ccccc21 (racemic)	–	42.5	–
OC(CNC1CC1)Cn1c2ccccc2c2ccccc21 (racemic)	–	42.6	–
OC(CN1CCOCC1)Cn1c2ccccc2c2ccccc21 (racemic)	–	-5	–
CC(C)NC[C@H](O)COC(Cn1c2ccccc2c2ccccc21)Cn1c2ccccc2c2ccccc21	1.8	–	inhibition (CAPAN-1): Active; inhibition (HCT-116): Active
OC(CNCCc1c[nH]c2ccccc12)Cn1c2ccc(Cl)cc2c2cc(Cl)ccc21 (racemic)	2.5	89.5	–
Cc1c(C)n(CC(O)CNC2CCCCC2)c2ccccc12 (racemic)	–	2.4	–
CC1CCN(CC(O)Cn2c3ccccc3c3ccccc32)CC1 (racemic)	84.1	52.4	–
CCCN(CCC)CC(O)Cn1c2ccccc2c2ccccc21 (racemic)	–	5.5	–
COc1ccc(NCC(O)Cn2c3ccccc3c3ccccc32)cc1 (racemic)	–	0.6	–
COc1cccc2c1C(=O)c1c(O)c3c(c(O)c1C2=O)C[C@@](O)(C(=O)CO)C[C@@H]3O[C@H]1C[C@H](N)[C@H](O)[C@H](C)O1	–	–	Activity [6]: Active
